Measurements as given in ChEMBL document CHEMBL5614466, “Discovery of a Series of Macrocycles as Potent Inhibitors of Leishmania Infantum” (J Med Chem, 2024).
Active and inactive are the calls of the source. No cut-off for these calls is given here.

Legend:
Trypanosoma brucei = assay: Antitrypanosomal activity against axenic culture of Trypanosoma brucei Squib 427 infected in human MRC-5 SV2 cells assessed as reduction in parasite growth incubated for 72 hrs by resazurin reagent based fluorescence analysis; format: functional, organism-based
In short: (§1)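 Trypomastigotes were grown axenically in culture medium. Growth reduction was determined by the previously reported method, with and without added inhibitor.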

[1] = tested on: Trypanosoma brucei rhodesiense; assay: Antitrypanosomal activity against axenic culture of Trypanosoma brucei rhodesiense infected in human MRC-5 SV2 cells assessed as reduction in parasite growth incubated for 72 hrs by resazurin reagent based fluorescence analysis; format: functional, organism-based; in short: as §1
[2] = Cytotoxicity against human MRC5 cells; format: toxicity, cell-based
[3] = Cytotoxicity against mouse Peritoneal macrophage; format: toxicity, cell-based; details: peritoneal macrophages

Compound	Activity (Trypanosoma brucei)	Activity [1]	CC50 [2] [µM]	CC50 [3] [µM]
C[C@@H]1NC(=O)[C@@H](NC(=O)OC(C)(C)C)Cc2ccc(cc2)Oc2ccc(cc2NC(=O)c2ccccn2)C(=O)CNC1=O	inactive	Active	–	–
COc1ccc(C[C@H](NC(=O)OC(C)(C)C)C(=O)N[C@@H](Cc2ccccc2)C(=O)NCC(=O)c2cccc(NC(=O)c3ccccn3)c2)cc1	inactive	Active	–	–
CC(=O)Nc1cc2ccc1Oc1ccc(cc1)C[C@H](NC(=O)OC(C)(C)C)C(=O)N[C@@H](Cc1ccccc1)C(=O)NCC2=O	–	–	> 64	–
CC(C)(C)OC(=O)N[C@H]1Cc2ccc(cc2)Oc2ccc(cc2NC(=O)c2ccccn2)C(=O)CNC(=O)[C@H](c2ccccc2)NC1=O	inactive	Active	–	–
CC(=O)N[C@H]1Cc2ccc(cc2)Oc2ccc(cc2NC(=O)c2ccccn2)C(=O)CNC(=O)[C@H](Cc2ccccc2)NC1=O	inactive	Active	–	–
CC(C)(C)C(=O)N[C@H]1Cc2ccc(cc2)Oc2ccc(cc2NC(=O)c2ccccn2)C(=O)CNC(=O)[C@H](Cc2ccccc2)NC1=O	inactive	Active	–	–
CC(C)(C)OC(=O)N[C@H]1Cc2ccc(cc2)Oc2ccc(cc2NC(=O)c2ccccn2)C(=O)CNC(=O)[C@H](Cc2ccccc2)NC1=O	–	–	> 64	–
CC(C)(C)OC(=O)N[C@H]1Cc2ccc(cc2)Oc2ccc(cc2)C(=O)CNC(=O)[C@H](Cc2ccccc2)NC1=O	–	–	> 64	> 64
CC(C)C[C@@H]1NC(=O)[C@@H](NC(=O)OC(C)(C)C)Cc2ccc(cc2)Oc2ccc(cc2NC(=O)c2ccccn2)C(=O)CNC1=O	inactive	Active	–	–
CC(C)(C)OC(=O)N[C@H]1Cc2ccc(cc2)Oc2ccc(cc2NC(=O)c2ccccn2)C(=O)CNC(=O)[C@@H](Cc2ccccc2)NC1=O	inactive	Active	–	–
CC(C)(C)OC(=O)N[C@H]1Cc2ccc(cc2)Oc2ccc(cc2NC(=O)c2ccccn2)CCNC(=O)[C@H](Cc2ccccc2)NC1=O	inactive	Active	–	> 64
CC(C)(C)OC(=O)N[C@H]1CCc2ccc(cc2)Oc2ccc(cc2NC(=O)c2ccccn2)C(=O)CNC(=O)[C@H](Cc2ccccc2)NC1=O	inactive	Active	–	–
